According to ChEMBL document CHEMBL2169776, “Antimicrobial activity of peptidomimetics against multidrug-resistant Escherichia coli: a comparative study of different backbones” (J Med Chem, 2012):
≈ marks a conversion by molar mass, not a printed value.

Legend:
[1] = tested on: Escherichia coli; test: Antibacterial activity against Escherichia coli ATCC 25922 after 16 to 20 hrs by broth microdilution assay; format: functional
[2] = Therapeutic index, ratio of HC10 for human erythrocyte cells to MIC for multidrug resistant bacterial strains; conditions: read-out: TI
Procedure, shortened: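 TI = hemolytic activity divided by median of MIC values. Hemolysis: washed fresh human RBCs (1% v/v in TBS, pH 7.2) with 2-fold oligomer dilutions (1–128 μM), 37 °C, 1 h; supernatant OD 405 nm; melittin 400 μg/mL = 100%, TBS = 0%. HA = concentration giving ≥10% lysis. MICs by broth microdilution, 35 °C, 16–20 h.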

[3] = tested on: Klebsiella pneumoniae; test: Antibacterial activity against multidrug resistant NDM-1 producing Klebsiella pneumoniae isolate after 16 to 20 hrs by broth microdilution assay; format: functional
[4] = tested on: HeLa; test: Cytotoxicity against human HeLa cells assessed as growth inhibition after 1 hr; format: cell-based
Procedure, shortened: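 HeLa cells seeded at 9000 per well, cultured 24 h; at 80−100% confluency washed with HBSS and exposed 1 h (37 °C, 50 rpm) to 2-fold serial dilutions in EMEM. After washing, MTS/PMS (240/2.4 μg/mL) in HBSS added for 1.5 h; formazan read at 492 nm. 0.2% SDS = 0%, EMEM alone = 100%. Test range 1−128 or 8−1024 μM; IC50 reported.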

[5] = tested on: Staphylococcus aureus; test: Antibacterial activity against methicillin-resistant Staphylococcus aureus isolate after 16 to 20 hrs by broth microdilution assay; format: functional
[6] = tested on: Klebsiella pneumoniae; test: Antibacterial activity against multidrug resistant KPC producing Klebsiella pneumoniae isolate after 16 to 20 hrs by broth microdilution assay; format: functional
[7] = Proteolytic stability of compound in presence of Pronase by reverse phase HPLC analysis; format: ADME
Procedure, shortened: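 Oligomer (2 mg/mL solution, 250 μL) incubated with Pronase (1.0 mg/mL solution, 50 μL) in 10 mM Tris pH 7.5 (1.2 mL); enzyme activity first confirmed on Nα-benzoyl arginine. Degradation followed by analytical reverse-phase HPLC (10−60% B) at 6, 12, 18 and 50 h; degradation product identified by HRMS.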

[8] = Hemolytic activity against human RBCs after 1 hr by spectrophotometry; format: ADME, cell-based; conditions: erythrocyte
Procedure, shortened: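 Freshly drawn human erythrocytes washed in TBS (pH 7.2, 10 mM Tris, 150 mM NaCl), 1% v/v suspension mixed with 2-fold serial dilutions (1−128 μM) in water; 1 h at 37 °C. After pelleting, supernatant diluted 1:1 with water and hemoglobin read at OD 405 nm. Melittin (400 μg/mL) = 100%, TBS = 0%. Value is the lowest concentration giving ≥10% lysis.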

[9] = tested on: Escherichia coli; test: Antibacterial activity against multidrug resistant ESBL producing Escherichia coli isolate after 16 to 20 hrs by broth microdilution assay; format: functional
[10] = tested on: Escherichia coli; test: Antibacterial activity against multidrug resistant Amp-C producing Escherichia coli isolate after 16 to 20 hrs by broth microdilution assay; format: functional
[11] = tested on: Escherichia coli; test: Antibacterial activity against multidrug resistant NDM-1 producing Escherichia coli isolate after 16 to 20 hrs by broth microdilution assay; format: functional

CC(=O)N[C@@H](CCCCN)CC(=O)N[C@@H](Cc1ccccc1)C(=O)N[C@@H](CCCCN)CC(=O)N[C@@H](Cc1ccccc1)C(=O)N[C@@H](CCCCN)CC(=O)N[C@@H](Cc1ccccc1)C(=O)N[C@@H](CCCCN)CC(=O)N[C@@H](Cc1ccccc1)C(=O)N[C@@H](CCCCN)CC(=O)N[C@@H](Cc1ccccc1)C(=O)N[C@@H](CCCCN)CC(=O)N[C@@H](Cc1ccccc1)C(=O)N[C@@H](CCCCN)CC(=O)N[C@@H](Cc1ccccc1)C(=O)N[C@@H](CCCCN)CC(=O)N[C@@H](Cc1ccccc1)C(N)=O
MIC [1]: 8 µM (≈ 19 µg/mL) | selectivity ratio [2]: 8 | MIC [3]: 256 µM (≈ 608 µg/mL) | IC50 [4]: 133 µM | MIC [5]: 256 µM (≈ 608 µg/mL) | MIC [6]: 128 µM (≈ 304 µg/mL) | Stability [7]: Stable | HC10 [8]: 64 µM | MIC [9]: 8 µM (≈ 19 µg/mL) | MIC [10]: 16 µM (≈ 38 µg/mL) | MIC [11]: 4 µM (≈ 9.5 µg/mL)
